Experimental data reported in ChEMBL document CHEMBL1125228, “A 3-D model for 5-HT1A-receptor agonists based on stereoselective methyl-substituted and conformationally restricted analogues of 8-hydroxy-2-(dipropylamino)tetralin” (J Med Chem, 1991).
Several values for one entry are separate records, joined by “and”; a condition that tells them apart may be missing. Equal entries are not always repeated.

Key:
Rattus norvegicus [1] = test: In vivo accumulation of 5-HTP in limbic of rat brain at a dose of 53 umol/kg.; type: functional
Summary of the method: (§1)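 Hydrochlorides given sc in the neck (5 mL/kg) to rats, either untreated or reserpine-pretreated (5 mg/kg sc, 6 h before). Decarboxylase inhibitor NSD 1015 (100 mg/kg ip or 60 mg/kg sc) given 30 min later; rats decapitated after another 30 min. Striatum, limbic system, hemispheres and brain stem dissected on ice and homogenized in 0.1 M perchloric acid with α-methyl-DOPA internal standard. DOPA, DA, 5-HTP and 5-HT measured by ion-pair reversed-phase HPLC with electrochemical detection.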

Rattus norvegicus [2] = test: In vivo accumulation of 5-HTP in brain stem of rat brain at a dose of 53 umol/kg.; type: functional; summary of the method: as §1
Rattus norvegicus [3] = test: In vivo accumulation of 5-HTP in hemisphere of rat brain at a dose of 53 umol/kg.; type: functional; summary of the method: as §1
Rattus norvegicus [4] = test: In vivo accumulation of DA in striatum of rat brain at a dose of 53 umol/kg.; type: functional; summary of the method: as §1
Rattus norvegicus [5] = test: In vivo accumulation of DOPA in brain stem of rat brain at a dose of 53 umol/kg.; type: functional; summary of the method: as §1
Rattus norvegicus [6] = test: In vivo accumulation of 5-HTP in striatum of rat brain at a dose of 53 umol/kg.; type: functional; summary of the method: as §1
Rattus norvegicus [7] = test: In vivo accumulation of 5-HT in striatum of rat brain at a dose of 53 umol/kg.; type: functional; summary of the method: as §1
Rattus norvegicus [8] = test: In vivo accumulation of DOPA in striatum of rat brain at a dose of 53 umol/kg.; type: functional
Summary of the method: (§2)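 Rats, reserpine-pretreated (5 mg/kg, i.e. 9 μmol/kg sc, 6 h before) or nonpretreated, given test hydrochloride sc in the neck (injection volume 5 mL/kg). Decarboxylase inhibitor NSD 1015 (100 mg/kg ip or 60 mg/kg sc) given 30 min later; decapitation after another 30 min. Brain dissected on ice into striatum, limbic system, hemispheres, brain stem. Homogenized in 0.1 M perchloric acid with α-methyl-DOPA internal standard; DOPA measured by ion-pair reversed-phase HPLC with electrochemical detection.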

Rattus norvegicus [9] = test: In vivo accumulation of 5-HT in limbic of rat brain at a dose of 53 umol/kg.; type: functional; summary of the method: as §1
[10] = biological target: Serotonin (5-HT) receptor (Rattus norvegicus) (UniProt P35563+P35365+P32305+P31388+Q9JJ16+P28564+P30994+Q62758+P08909+P14842+P30940+P35364+P19327+P28565); test: Dose corresponding to half-maximal decrease of 5-HTP formation in the limbic and striatal parts of rat brain; type: functional, tissue-based
[11] = biological target: T1, Dopamine receptor (Rattus norvegicus) (UniProt P25115+P19020+P30729+P18901+P61169); test: In vivo accumulation of DOPA in limbic of rat brain at a dose of 53 umol/kg.; type: functional, organism-based; summary of the method: as §2
[12] = biological target: T1, Dopamine receptor (Rattus norvegicus); test: In vivo accumulation of DOPA in hemisphere of rat brain at a dose of 53 umol/kg.; type: functional, organism-based; summary of the method: as §2

SMILES | Control (Rattus norvegicus [1]) [%] | Control (Rattus norvegicus [2]) [%] | Control (Rattus norvegicus [3]) [%] | Control (Rattus norvegicus [4]) [%] | Control (Rattus norvegicus [5]) [%] | Control (Rattus norvegicus [6]) [%] | Control (Rattus norvegicus [7]) [%] | Control (Rattus norvegicus [8]) [%] | Control (Rattus norvegicus [9]) [%] | ED50 [10] [mg/kg] | Control [11] | Control [12] [%]
CCCN1CCC[C@H]2Cc3cccc(O)c3C[C@@H]21 [listing 1 of 2 here] | 102.3 | 112.4 | 113 | 95.4 | 117.7 | 124.8 | 116.9 | 91.4 | 95.1 | – | – | –
CCCN1CCC[C@H]2Cc3cccc(O)c3C[C@H]21 | 92.6 | 110.3 | 103.9 | 81.3 | 126.9 | 81 | 100 | 67.2 | 102.9 | – | – | –
CCCN1CCC[C@@H]2Cc3cccc(O)c3C[C@@H]21 | 80.6 | 87.6 | 77.9 | 105.3 | 82.3 | 76.1 | 118.7 | 68.3 | 107.5 | – | – | –
CCCN1CCC[C@H]2Cc3cccc(O)c3C[C@@H]21 [listing 2 of 2 here] | – | – | – | – | – | – | – | – | – | > 0.05 | 91.4% and 87.5% | 98.8
